These results are taken from ChEMBL document CHEMBL1795215, “Design, synthesis and biological assessment of novel N-substituted 3-(phthalimidin-2-yl)-2,6-dioxopiperidines and 3-substituted 2,6-dioxopiperidines for TNF-α inhibitory activity” (Bioorg Med Chem, 2011).

In data set [1] the test system is RAW264.7. The data set can be described thus: Inhibition of LPS-induced TNFalpha production in mouse RAW264.7 cells assessed as TNFalph activity at 30 uM by ELISA relative to thalidomide. Type of data set: functional. A digest of the protocol:
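LPS-stimulated RAW 264.7 cells were treated at 30 μM, and TNF-α in the medium was measured by mouse TNF-α ELISA as % of vehicle control (n = 3). Fold activity relative to thalidomide = (100 − compound TNF-α % control)/(100 − thalidomide TNF-α % control).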
On the technique in general: An ELISA detects its analyte on a solid surface through an enzyme-linked reagent.

Data set [2] is described as follows: Toxicity against mouse RAW264.7 cells assessed as cell viability at 30 uM by Cell titer 96 squeous one solution cell proliferation assay untreated control. Type of data set: cell-based. The note with it: read-out: Activity. In outline:
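Viability of RAW 264.7 cells given 30 μM compound with LPS was read by CellTiter 96 Aqueous One tetrazolium dye formation, with absorbance at 490 nm. Results are % change in O.D. versus the appropriate control, mean ± S.E.M., n = 3, with Student's t-test (P<0.05 significant).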

The subject of data set [3] is RAW264.7. The data set can be described thus: Inhibition of LPS-induced TNFalpha production in mouse RAW264.7 cells assessed as TNFalph activity at 30 uM by ELISA relative to untreated control. Type of data set: functional. Also on record: scale not given: the % may be the effect or the level left. A digest of the protocol: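 RAW 264.7 cells were cultured and exposed to compound at 30 μM together with LPS. TNF-α protein in the culture medium was quantified by a mouse TNF-α-specific ELISA and expressed as % of the appropriate control. Values are mean ± S.E.M., n = 3, with Student's t-test (P<0.05 significant).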

With `Nc1cccc2c1CN(C1CCC(=O)NC1=O)C2=O` (stereo unspecified) [LENALIDOMIDE], the fold change (FC) in data set [1] is -9. Moreover, the viability at 30 µM in data set [2] came out at 106%. Further, the Activity in data set [3] is 109%.
The matching figures for `O=C1CCC(N2Cc3ccccc3C2=O)C(=O)N1CN1C(=S)c2ccccc2C1=S` (stereo unspecified): 48, 82% and 52%.
Taken in the same sequence, the figures for `O=C1CCC(N2Cc3ccccc3C2=O)C(=O)N1CSC(=S)N1CCCCC1` (stereo unspecified) were 4, 112% and 96%.
Turning to `O=C1CCC(N2C(=O)c3cccnc3C2=O)C(=O)N1` (stereo unspecified), the “fold change (FC)” value in data set [1] is on record as -4. The viability at 30 µM in data set [2] was determined as 95%. Besides, the Activity in data set [3] turned out to be 104%.
As for `O=C1CCC(N2Cc3ccccc3C2=O)C(=O)N1CN1C(=S)CCCC1=S` (stereo unspecified), the “fold change (FC)” value in data set [1] worked out at 37. Also, in data set [2], the viability at 30 µM was determined as 94%. Besides, in data set [3], the Activity amounted to 63%.
With `O=C1CCC(N2Cc3ccccc3C2=O)C(=O)N1CN1C(=O)c2ccccc2C1=O` (stereo unspecified), in data set [1], the “fold change (FC)” value is 12. Also, the viability at 30 µM in data set [2] turned out to be 98%. Further, in data set [3], the Activity is 88%.
Taken in the same sequence, the figures for `O=C1CCC(N2Cc3ccccc3C2=O)C(=O)N1CSC(=S)NC1CCCCC1` (stereo unspecified) were 45, 103% and 55%.
In the case of `O=C1CCC(N2S(=O)(=O)c3ccccc3S2(=O)=O)C(=O)N1` (stereo unspecified), the “fold change (FC)” value in data set [1] was determined as 45. Besides, the viability at 30 µM in data set [2] came out at 109%. Besides, the Activity in data set [3] came to 55%.
As to `O=C1CCC(N2C(=O)c3ccncc3C2=O)C(=O)N1` (stereo unspecified), the “fold change (FC)” value in data set [1] came to 4. For the same compound, the viability at 30 µM in data set [2] is 96%. The Activity in data set [3] is reported as 96%.
Consider `N=C1N/C(=N\C2CCC(=O)NC2=O)c2ccccc21` (stereo unspecified), for which the “fold change (FC)” value in data set [1] is recorded as 39. Further, the viability at 30 µM in data set [2] came to 116%. The Activity in data set [3] turned out to be 61%.
Regarding `N=C1c2ccccc2C(=O)N1C1CCC(=O)NC1=O` (stereo unspecified), the “fold change (FC)” value in data set [1] stood at 33. Further, the viability at 30 µM in data set [2] worked out at 84%. Moreover, the Activity in data set [3] is 67%.
In the case of `O=C1CCCC(=O)N1CN1C(=O)CCC(N2Cc3ccccc3C2=O)C1=O` (stereo unspecified), the “fold change (FC)” value in data set [1] was 21. Besides, the viability at 30 µM in data set [2] was 102%. Also, the Activity in data set [3] was found to be 79%.
